Reference: ChEMBL document CHEMBL4428035, “Urea derivates of ursolic, oleanolic and maslinic acid induce apoptosis and are selective cytotoxic for several human tumor cell lines” (Eur J Med Chem, 2016)
Active and inactive are the calls of the source. The rule behind the calls is not given here.

Key:
SW-1736 = test: Cytotoxicity against human SW1736 cells assessed as reduction in cell proliferation after 96 hrs by sulforhodamine B assay; type: functional, cell-based; conditions: SW-1736, 96 h
518A2 = test: Cytotoxicity against human 518A2 cells assessed as reduction in cell proliferation after 96 hrs by sulforhodamine B assay; type: functional, cell-based; conditions: 518A2, 96 h
[1] = Selectivity index, ratio of EC50 for mouse NIH/3T3 cells to EC50 for human A549 cells; conditions: NIH/3T3 cells versus A549 cells
NIH3T3 = test: Cytotoxicity against mouse NIH/3T3 cells assessed as reduction in cell proliferation after 96 hrs by sulforhodamine B assay; type: ADME, cell-based; conditions: NIH3T3, 96 h
HT-29 = test: Cytotoxicity against human HT-29 cells assessed as reduction in cell proliferation after 96 hrs by sulforhodamine B assay; type: functional, cell-based; conditions: HT-29, 96 h
[2] = Selectivity index, ratio of EC50 for mouse NIH/3T3 cells to EC50 for human MCF7 cells; conditions: NIH/3T3 cells versus MCF7 cells
MCF7 = test: Cytotoxicity against human MCF7 cells assessed as reduction in cell proliferation after 96 hrs by sulforhodamine B assay; type: functional, cell-based; conditions: MCF7, 96 h
A549 = test: Cytotoxicity against human A549 cells assessed as reduction in cell proliferation after 96 hrs by sulforhodamine B assay; type: functional, cell-based; conditions: A549, 96 h
[3] = Selectivity index, ratio of EC50 for mouse NIH/3T3 cells to EC50 for human HT-29 cells; conditions: NIH/3T3 cells versus HT-29 cells
[4] = Selectivity index, ratio of EC50 for mouse NIH/3T3 cells to EC50 for human A2780 cells; conditions: NIH/3T3 cells versus A2780 cells
FaDu = test: Cytotoxicity against human FADU cells assessed as reduction in cell proliferation after 96 hrs by sulforhodamine B assay; type: functional, cell-based
A2780 [5] = test: Induction of apoptosis in human A2780 cells assessed as necrotic cells at 10 uM after 48 hrs by Annexin V/propidium iodide staining based flow cytometry relative to control; type: functional
Method in brief: (§1)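 Annexin V/propidium iodide staining of A2780 cells exposed to 10 µM compound for 24 h and 48 h, read by flow cytometry. Viable, apoptotic, necrotic and secondary-necrotic fractions were reported as relative changes versus untreated control (%).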

A2780 [6] = test: Induction of apoptosis in human A2780 cells assessed as necrotic cells at 10 uM after 24 hrs by Annexin V/propidium iodide staining based flow cytometry relative to control; type: functional; method in brief: as §1
A2780 [7] = test: Induction of apoptosis in human A2780 cells assessed as viable cells at 10 uM after 48 hrs by Annexin V/propidium iodide staining based flow cytometry relative to control; type: functional; conditions: A2780, 48 h, read-out: Activity; method in brief: as §1
A2780 [8] = test: Induction of apoptosis in human A2780 cells assessed as apoptotic cells at 10 uM after 24 hrs by Annexin V/propidium iodide staining based flow cytometry relative to control; type: functional; method in brief: as §1
A2780 [9] = test: Cell cycle arrest in human A2780 cells assessed as decrease in G1/G0 phase at 10 uM after 24 hrs by FACS analysis; type: functional, cell-based
Method in brief: (§2)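 Living A2780 cells treated with 10 µM test agent for 24 h and 48 h, then examined for cell-cycle distribution by FACS. Phase populations (Sub-G1, G1/G0, S, G2/M) were quantified by model fitting and expressed as arithmetic means of the population distribution (%).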

A2780 [10] = test: Induction of apoptosis in human A2780 cells assessed as apoptotic cells at 10 uM after 48 hrs by Annexin V/propidium iodide staining based flow cytometry relative to control; type: functional; method in brief: as §1
A2780 [11] = test: Cell cycle arrest in human A2780 cells assessed as decrease in S phase at 10 uM after 48 hrs by FACS analysis; type: functional, cell-based; method in brief: as §2
A2780 [12] = test: Cytotoxicity against human A2780 cells assessed as reduction in cell proliferation after 96 hrs by sulforhodamine B assay; type: functional, cell-based; conditions: A2780, 96 h
A2780 [13] = test: Induction of apoptosis in human A2780 cells assessed as viable cells at 10 uM after 24 hrs by Annexin V/propidium iodide staining based flow cytometry relative to control; type: functional; conditions: A2780, 24 h, read-out: Activity; method in brief: as §1
A2780 [14] = test: Induction of apoptosis in human A2780 cells assessed as secondary necrotic cells at 10 uM after 48 hrs by Annexin V/propidium iodide staining based flow cytometry relative to control; type: functional; method in brief: as §1
A2780 [15] = test: Cell cycle arrest in human A2780 cells assessed as increase in subG1 phase at 10 uM after 48 hrs by FACS analysis; type: functional, cell-based; method in brief: as §2
A2780 [16] = test: Cell cycle arrest in human A2780 cells assessed as increase in S phase at 10 uM after 24 hrs by FACS analysis; type: functional, cell-based; method in brief: as §2
A2780 [17] = test: Cell cycle arrest in human A2780 cells assessed as decrease in G1/G0 phase at 10 uM after 48 hrs by FACS analysis; type: functional, cell-based; method in brief: as §2
A2780 [18] = test: Induction of apoptosis in human A2780 cells assessed as secondary necrotic cells at 10 uM after 24 hrs by Annexin V/propidium iodide staining based flow cytometry relative to control; type: functional; method in brief: as §1
A2780 [19] = test: Cell cycle arrest in human A2780 cells assessed as decrease in G2/M phase at 10 uM after 24 hrs by FACS analysis; type: functional, cell-based; method in brief: as §2
A2780 [20] = test: Induction of apoptosis in human A2780 cells assessed as caspase-3 activation up to 72 hrs by flow cytometry; type: functional, cell-based
Method in brief: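 Caspase activation in A2780 cells was measured by flow cytometry after 24, 48 and 72 h of treatment.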

[21] = Selectivity index, ratio of EC50 for mouse NIH/3T3 cells to EC50 for human SW1736 cells
[22] = Selectivity index, ratio of EC50 for mouse NIH/3T3 cells to EC50 for human 518A2 cells
[23] = Selectivity index, ratio of EC50 for mouse NIH/3T3 cells to EC50 for human FADU cells

SMILES	EC50 (SW-1736) [µM]	EC50 (518A2) [µM]	EC50 (NIH3T3) [µM]	EC50 (HT-29) [µM]	EC50 (MCF7) [µM]	EC50 (A549) [µM]	EC50 (FaDu) [µM]	Activity (A2780 [5]) [%]	Activity (A2780 [6]) [%]	viability at 10 µM (A2780 [7]) [%]	Activity (A2780 [8]) [%]	Activity (A2780 [9])	Activity (A2780 [11])	EC50 (A2780 [12]) [µM]	change in viable cells vs control (%) at 10 µM (A2780 [13]) [%]	Activity (A2780 [15])	Activity (A2780 [16])	Activity (A2780 [17])	Activity (A2780 [18]) [%]	Activity (A2780 [19])	also measured
COCO[C@@H]1C[C@]2(C)[C@H]3CC=C4[C@@H]5CC(C)(C)CC[C@]5(C(=O)NCc5ccccc5)CC[C@@]4(C)[C@]3(C)CC[C@H]2C(C)(C)[C@H]1O	5.4	3.2	16.5	5.2	5.5	12.8	3.3														selectivity ratio [1]: 5; selectivity ratio [2]: 5; selectivity ratio [3]: 5; selectivity ratio [4]: 5
CC(=O)O[C@H]1C[C@]2(C)[C@H]3CC=C4[C@@H]5CC(C)(C)CC[C@]5(C(=O)NCc5ccccc5)CC[C@@]4(C)[C@]3(C)CC[C@H]2C(C)(C)[C@H]1OC(C)=O	3.4	0.9	9.4	3.7	3.5	5.6	2	1	-1	-79	5	Active	Active	0.5	-11	Active	Active	Active	6	Active	Activity (A2780 [10]): 55%; Activity (A2780 [14]): 23%
CC(=O)O[C@H]1C[C@]2(C)[C@H]3CC=C4[C@@H]5CC(C)(C)CC[C@]5(NC(=O)Nc5ccccc5)CC[C@@]4(C)[C@]3(C)CC[C@H]2C(C)(C)[C@H]1OC(C)=O	2.8	1.2	> 120	2.3	2.8	4.4			-1		33	Active	Active	0.9	-43	Active	Active	Active	11	Active	Activity (A2780 [20]): inactive
CC(=O)O[C@H]1C[C@]2(C)[C@H]3CC=C4[C@@H]5CC(C)(C)CC[C@]5(C(=O)NCc5ccccc5)CC[C@@]4(C)[C@]3(C)CC[C@H]2C(C)(C)[C@@H]1OC(C)=O	5.2	2.3	7.7	5.2	7.6	8.8	3.3	0	1	-75	4	Active	Active	1.1	-12	Active	Active	Active	9	Active	Activity (A2780 [10]): 45%; Activity (A2780 [14]): 29%
COCCO[C@@H]1C[C@]2(C)[C@H]3CC=C4[C@@H]5CC(C)(C)CC[C@]5(C(=O)NCc5ccccc5)CC[C@@]4(C)[C@]3(C)CC[C@H]2C(C)(C)[C@H]1OCCOC	4.6	3.5	15.5	4.9	6.8	4.9								2.7							selectivity ratio [1]: 5; Ratio EC50 [21]: 5; selectivity ratio [2]: 5; selectivity ratio [3]: 5; selectivity ratio [4]: 5; Ratio EC50 [22]: 5; Ratio EC50 [23]: 5
CC(=O)O[C@@H]1[C@H](OC(C)=O)C[C@]2(C)[C@H]3CC=C4[C@@H]5CC(C)(C)CC[C@]5(C(=O)NCc5ccccc5)CC[C@@]4(C)[C@]3(C)CC[C@H]2C1(C)C	20.7	5.7	11.4	7.7	7.8	15.6	5.5	-1	1	-65	5	Active	Active	1.9	-16	Active	Active	Active	10	Active	Activity (A2780 [10]): 45%; Activity (A2780 [14]): 20%
